# Assay results reported in ChEMBL document CHEMBL4699532, “Decoding the Papain Inhibitor from Streptomyces mobaraensis as Being Hydroxylated Chymostatin Derivatives: Purification, Structure Analysis, and Putative Biosynthetic Pathway” (J Nat Prod, 2020).
# How the values were obtained:
# Papain = target: T1, Papain (Carica papaya, UniProt P00784); experiment: Inhibition of papaya papain using cbzFRamc substrate preincubated for 10 mins followed by addition of substrate and measured every 30 sec for 60 mins by fluorescence based assay
# T1 sequence (P00784 whole entry): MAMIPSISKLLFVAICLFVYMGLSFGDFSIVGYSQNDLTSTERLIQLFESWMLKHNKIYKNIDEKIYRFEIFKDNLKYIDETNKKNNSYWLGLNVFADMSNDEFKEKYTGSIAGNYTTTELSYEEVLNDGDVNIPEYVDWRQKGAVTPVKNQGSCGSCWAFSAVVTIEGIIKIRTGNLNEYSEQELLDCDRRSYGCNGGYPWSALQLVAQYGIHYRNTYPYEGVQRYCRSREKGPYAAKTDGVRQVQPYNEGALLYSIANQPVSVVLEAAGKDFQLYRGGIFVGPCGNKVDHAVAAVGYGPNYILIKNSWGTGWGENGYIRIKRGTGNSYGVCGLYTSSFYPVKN
# Procedure, shortened: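 Papain, 1.5 nM final (added as 15 nM stock), preincubated with inhibitor for 10 min at 30 °C in 50 mM phosphate pH 6.8, 10 mM EDTA, 2 mM DTT. Started with 50 μM cbzFRamc. AMC release read every 30 s for 60 min (ex 350, em 450 nm), in triplicate. IC50 from fitted data.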
# [1] = Inhibition of chymotrypsin (unknown origin) using sucAAPFamc substrate preincubated for 10 mins followed by addition of substrate and measured every 30 sec for 60 mins by fluorescence based assay; design: species or system Homo sapiens
# Procedure, shortened: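 Chymotrypsin, 1.5 nM final (added as 15 nM stock), preincubated with inhibitor for 10 min at 30 °C in 100 mM Tris pH 7.8, 10 mM CaCl2. Started with sucAAPFamc (added as 15 μM stock). AMC release read every 30 s for 60 min (ex 350, em 450 nm), in triplicate. IC50 from fitted data.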
# Homo sapiens = species on record: Homo sapiens; experiment: Binding affinity to chymotrypsin (unknown origin) assessed as change in melting temperature at 200 uM incubated for 15 mins by scanning fluorimetry
# Procedure, shortened: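 20 μM chymotrypsin held on ice for 15 min with 200 μM inhibitor in 100 mM Tris pH 7.8, 10 mM CaCl2. Melting followed by tryptophan fluorescence at 330 and 350 nm during 1 °C/min heating (differential scanning fluorimetry), run in duplicate. Shift taken as difference from the enzyme's melting point.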
# Papain (Carica papaya) = target: T2, Papain (Carica papaya) (UniProt P00784); experiment: Binding affinity to papaya papain assessed as change in melting temperature at 200 uM incubated for 15 mins by scanning fluorimetry
# T2 sequence (whole entry): T1 sequence (P00784 whole entry)
# Procedure, shortened: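 Melting followed by tryptophan fluorescence at 330 and 350 nm during 1 °C/min heating (differential scanning fluorimetry), run in duplicate. Shift taken as difference from the enzyme's melting point.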
SMILES,IC50 (Papain),IC50 [1],ΔTm (Homo sapiens),ΔTm (Papain (Carica papaya))
CC(C)[C@H](NC(=O)[C@@H](NC(=O)N[C@@H](Cc1ccc(O)cc1)C(=O)O)[C@H]1CCNC(=N)N1)C(=O)N[C@H](C=O)Cc1ccccc1,17.8 nM,7 nM,13.5 °C,0.9 °C
CC(C)[C@H](NC(=O)[C@H](CCCNC(=N)N)NC(=O)N[C@@H](Cc1ccccc1)C(=O)O)C(=O)N[C@H](C=O)CCCNC(=N)N [ANTIPAIN],3.4 nM,> 30000 nM,1.7 °C,0.9 °C
CC(=O)N[C@@H](CC(C)C)C(=O)N[C@@H](CC(C)C)C(=O)N[C@H](C=O)CCCNC(=N)N [LEUPEPTIN],2.2 nM,> 30000 nM,0.2 °C,1 °C
CC(C)[C@H](NC(=O)[C@@H](NC(=O)N[C@@H](Cc1ccc(O)cc1)C(=O)O)[C@H]1CCNC(=N)N1)C(=O)N[C@H](C=O)Cc1ccc(O)cc1,6.3 nM,4.8 nM,15.1 °C,0.9 °C
